Results reported in ChEMBL document CHEMBL1132932, “Design of a Gag pentapeptide analogue that binds human cyclophilin A more efficiently than the entire capsid protein: new insights for the development of novel anti-HIV-1 drugs” (J Med Chem, 2000).
Starred links: 1 amine or outer side, 2 acyl side, 3 side chain; linkers in the order of their positions; H or OH if unused. Non-standard residues stand in square brackets, D forms with d. Residues, ends and D or L forms follow the SMILES beside them. *: point of attachment. Desaminohistidyl = O=C(CCc1c[nH]cn1)*; NHCH2CHPh2 = c1ccc(C(CN*)c2ccccc2)cc1; NHCHPh2 = c1ccc(C(N*)c2ccccc2)cc1; pNA = O=[N+]([O-])c1ccc(N*)cc1; NHPhenethyl = c1ccc(CCN*)cc1; Suc = O=C(CCC(=O)[*:2])[*:1]; Isovaleryl = CC(C)CC(=O)*; Ac5c = NC1(C(=O)O)CCCC1; Api = NC1(C(=O)O)CCNCC1; Aib = CC(C)(N)C(=O)O; NHBn = c1ccc(CN*)cc1

Experiments:
[1] = target: T1, Peptidyl-prolyl cis-trans isomerase A (Homo sapiens, UniProt P62937); test: 50% inhibitory concentration of competitive binding against human Peptidyl-prolyl isomerase activity using uncoupled assay
Outline: (§1)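 Recombinant human hCyp-18 (expressed in E. coli M15, ion-exchange purified), 16 nM in 35 mM Hepes pH 7.8, preincubated 2 min with peptides added from DMSO stocks (100 µM to 100 mM). Substrate Suc-Ala-Ala-Pro-Phe-DFA in TFE/0.47 M LiCl added to a final 200 µM. Uncoupled cis/trans isomerization followed by absorbance at 246 nm, 10 °C, over 6 min. Pseudo-first-order k_obs taken from 0.05–0.5 min data, activity expressed relative to uncatalyzed rate, n = 2.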
Target sequence in this assay (P62937 whole entry): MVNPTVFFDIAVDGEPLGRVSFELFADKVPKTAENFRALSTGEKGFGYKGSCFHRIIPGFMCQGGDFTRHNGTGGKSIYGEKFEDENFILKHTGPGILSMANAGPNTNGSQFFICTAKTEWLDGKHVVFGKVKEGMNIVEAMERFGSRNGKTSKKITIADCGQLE

[2] = target: T1, Peptidyl-prolyl cis-trans isomerase A; test: % inhibition of competitive binding, at 500 uM, against human Peptidyl-prolyl isomerase; outline: as §1
Target sequence in this assay (P62937 whole entry, looked up): as the sequence (P62937 whole entry) above

[3] = target: T1, Peptidyl-prolyl cis-trans isomerase A; test: % inhibition of competitive binding, at 500 uM, against hCyp-18 PPIase activity using uncoupled assay
Target sequence in this assay (P62937 whole entry, looked up): as the sequence (P62937 whole entry) above

[4] = target: T1, Peptidyl-prolyl cis-trans isomerase A; test: % inhibition of competitive binding, at 500 uM, against human Peptidyl-prolyl isomerase activity using uncoupled assay
Target sequence in this assay (P62937 whole entry, looked up): as the sequence (P62937 whole entry) above

With `CC[C@H](C)[C@H](NC(=O)[C@@H]1CCCN1C(=O)CNC(=O)[C@H](C)NC(=O)[C@H](Cc1c[nH]cn1)NC(=O)[C@@H](N)C(C)C)C(=O)N[C@@H](C)C(N)=O` the IC50 [1] was 2100 µM.
`CC(=O)N[C@H](C(=O)N[C@@H](Cc1c[nH]cn1)C(=O)N[C@@H](C)C(=O)NCC(=O)N1CCC[C@H]1C(=O)N[C@H](C(=O)N[C@H](C)C(N)=O)c1ccccc1)C(C)C` was tested, and the inhibition [2] was 43% and the IC50 [1] was 820 µM.
`CC(=O)N[C@H](C(=O)N[C@@H](Cc1cnc[nH]1)C(=O)N[C@@H](C)C(=O)NCC(=O)N1CCC[C@H]1C(=O)N[C@H](C(=O)N[C@@H](C)C(N)=O)C(C)C)C(C)C` gave an IC50 [1] of 1500 µM.
Work on `CC(=O)N[C@H](C(=O)N[C@@H](Cc1cnc[nH]1)C(=O)N[C@@H](C)C(=O)NCC(=O)N1CCC[C@H]1C(=O)N[C@@H](C(=O)N[C@H](C)C(N)=O)c1ccccc1)C(C)C` yielded an IC50 [1] of 970 µM.
`CC[C@H](C)[C@H](NC(=O)[C@@H]1CCCN1C(=O)CNC(=O)C(C)(C)NC(=O)[C@H](Cc1c[nH]cn1)NC(=O)[C@@H](NC(C)=O)C(C)C)C(=O)N[C@@H](C)C(N)=O` was tested, and the IC50 [1] was 760 µM.
In the case of `CC(=O)N[C@H](C(=O)N[C@@H](Cc1cnc[nH]1)C(=O)N[C@@H](C)C(=O)NCC(=O)N1CCC[C@H]1C(=O)N[C@@H](CCC(N)=O)C(=O)N[C@@H](C)C(N)=O)C(C)C`, the IC50 [1] is reported as 1300 µM.
With `CC(=O)N[C@H](C(=O)N[C@@H](Cc1c[nH]cn1)C(=O)N[C@@H](C)C(=O)NCC(=O)N1CCC[C@H]1C(=O)NCC(=O)N[C@@H](C)C(N)=O)C(C)C` the IC50 [1] was 2800 µM.
For `CC[C@H](C)[C@H](NC(=O)[C@@H]1CCCN1C(=O)CNC(=O)[C@H](C)NC(=O)[C@H](Cc1cnc[nH]1)NC(=O)[C@@H](NC(C)=O)C(C)C)C(=O)N[C@@H](C)C(N)=O`, the IC50 [1] was 850 µM.
`CC(=O)N[C@H](C(=O)N[C@@H](Cc1c[nH]cn1)C(=O)N[C@@H](C)C(=O)NCC(=O)N1CCC[C@H]1C(=O)NCC(=O)N[C@H](C)C(N)=O)C(C)C` was tested, and the inhibition [2] was 28%.
In the case of `CC(=O)N[C@H](C(=O)N[C@@H](Cc1c[nH]cn1)C(=O)N[C@@H](C)C(=O)NCC(=O)N1CCC[C@H]1C(=O)N[C@@H](C(=O)N[C@H](C)C(N)=O)c1ccccc1)C(C)C`, the inhibition [2] is reported as 37%.
Work on `CC(=O)N[C@H](C(=O)N[C@@H](Cc1c[nH]cn1)C(=O)N[C@@H](C)C(=O)NCC(=O)N1CCC[C@H]1C(=O)N[C@@H](CCC(N)=O)C(=O)N[C@H](C)C(N)=O)C(C)C` yielded an inhibition [2] of 15%.
Compound `CC(=O)N[C@H](C(=O)N[C@@H](Cc1c[nH]cn1)C(=O)N[C@@H](C)C(=O)NCC(=O)N1CCC[C@H]1C(=O)N[C@H](C(=O)N[C@H](C)C(N)=O)C(C)C)C(C)C` has an inhibition [2] of 31%.
`CC[C@@H](C)[C@@H](NC(=O)[C@@H]1CCCN1C(=O)CNC(=O)C(C)(C)NC(=O)[C@H](Cc1c[nH]cn1)NC(=O)[C@@H](NC(C)=O)C(C)C)C(=O)N[C@H](C)C(N)=O` gave an inhibition [2] of 45%.
Work on `CC[C@@H](C)[C@@H](NC(=O)[C@@H]1CCCN1C(=O)CNC(=O)[C@H](C)NC(=O)[C@H](Cc1c[nH]cn1)NC(=O)[C@@H](NC(C)=O)C(C)C)C(=O)N[C@H](C)C(N)=O` yielded an inhibition [2] of 19%.
`CC[C@H](C)[C@H](NC(=O)[C@@H]1CCCN1C(=O)CNC(=O)[C@H](C)NC(=O)CCc1c[nH]cn1)C(=O)N[C@H](C)C(N)=O` showed an inhibition [2] of 20%.
`CC[C@H](C)[C@H](NC(=O)[C@@H]1CCCN1C(=O)CNC(=O)[C@H](C)NC(=O)[C@@H](N)Cc1c[nH]cn1)C(=O)N[C@H](C)C(=O)O` showed an inhibition [2] of 15%.
`CC[C@H](C)[C@H](NC(=O)[C@@H]1CCCN1C(=O)CNC(=O)[C@H](C)NC(=O)[C@H](Cc1c[nH]cn1)NC(=O)CC(C)C)C(=O)N[C@H](C)C(N)=O` was tested, and the inhibition [2] was 76%.
With `CC[C@H](C)[C@H](NC(=O)[C@@H]1CCCN1C(=O)CNC(=O)[C@H](C)NC(=O)[C@H](Cc1c[nH]cn1)NC(=O)[C@@H](N)C(C)C)C(=O)N[C@H](C)C(N)=O` the inhibition [2] was 11%.
In the case of `CC[C@H](C)[C@H](NC(=O)[C@@H]1CCCN1C(=O)CNC(=O)[C@H](C)NC(=O)[C@H](Cc1c[nH]cn1)NC(C)=O)C(=O)NCc1ccccc1` (Ac-HAGPI-NHBn), the inhibition [2] is reported as 55% and the IC50 [1] is reported as 280 µM.
With `CC[C@H](C)[C@H](NC(=O)[C@@H]1CCCN1C(=O)CNC(=O)[C@H](C)NC(=O)[C@H](Cc1c[nH]cn1)NC(=O)[C@@H](NC(C)=O)C(C)C)C(=O)NCc1ccccc1` (Ac-VHAGPI-NHBn) the inhibition [2] was 88% and the IC50 [1] was 115 µM.
`CC[C@H](C)[C@H](NC(=O)[C@@H]1CCCN1C(=O)CNC(=O)[C@H](C)NC(=O)[C@H](Cc1c[nH]cn1)NC(=O)[C@@H](NC(C)=O)C(C)C)C(=O)NCC(c1ccccc1)c1ccccc1` (Ac-VHAGPI-NHCH2CHPh2) gave an inhibition [3] of 54%.
`CC[C@H](C)[C@H](NC(=O)[C@@H]1CCCN1C(=O)CNC(=O)[C@H](C)NC(=O)[C@H](Cc1c[nH]cn1)NC(=O)[C@@H](NC(C)=O)C(C)C)C(=O)NC(c1ccccc1)c1ccccc1` (Ac-VHAGPI-NHCHPh2) showed an inhibition [2] of 38% and an IC50 [1] of 1500 µM.
`CC[C@H](C)[C@H](NC(=O)[C@@H]1CCCN1C(=O)CNC(=O)[C@H](C)NC(=O)[C@H](Cc1c[nH]cn1)NC(=O)[C@@H](NC(C)=O)C(C)C)C(=O)NCCc1ccccc1` (Ac-VHAGPI-NHPhenethyl) was tested, and the inhibition [3] was 55%.
In the case of `CC(=O)N[C@H](C(=O)N[C@@H](Cc1cnc[nH]1)C(=O)N[C@@H](C)C(=O)NCC(=O)N1CCC[C@H]1C(=O)NC1(C(=O)N[C@@H](C)C(N)=O)CCCC1)C(C)C` (Ac-VHAGP[Ac5c]A-NH2), the IC50 [1] is reported as 680 µM.
For `CC(=O)N[C@H](C(=O)N[C@@H](Cc1c[nH]cn1)C(=O)N[C@@H](C)C(=O)NCC(=O)N1CCC[C@H]1C(=O)NC1(C(=O)N[C@@H](C)C(N)=O)CCCC1)C(C)C` (Ac-VHAGP[Ac5c]A-NH2), the inhibition [4] was 52%.
`CC(=O)N[C@H](C(=O)N[C@@H](Cc1c[nH]cn1)C(=O)N[C@@H](C)C(=O)NCC(=O)N1CCC[C@H]1C(=O)NC(C)(C)C(=O)N[C@@H](C)C(N)=O)C(C)C` (Ac-VHAGP[Aib]A-NH2) was tested, and the IC50 [1] was > 10000 µM.
`CC(=O)N[C@H](C(=O)N[C@@H](Cc1c[nH]cn1)C(=O)N[C@@H](C)C(=O)NCC(=O)N1CCC[C@H]1C(=O)NC1(C(=O)N[C@@H](C)C(N)=O)CCNCC1)C(C)C` (Ac-VHAGP[Api]A-NH2) was tested, and the IC50 [1] was > 10000 µM.
For `CC[C@H](C)[C@H](NC(=O)[C@@H]1CCCN1C(=O)CNC(=O)[C@H](C)NC(=O)CCc1cnc[nH]1)C(=O)NCc1ccccc1` (Desaminohistidyl-AGPI-NHBn), the IC50 [1] was > 10000 µM.
For `CC[C@H](C)[C@H](NC(=O)[C@@H]1CCCN1C(=O)CNC(=O)[C@H](C)NC(=O)[C@H](Cc1cnc[nH]1)NC(=O)[C@@H](N)C(C)C)C(=O)NCc1ccccc1` (H-VHAGPI-NHBn), the IC50 [1] was 260 µM.
With `CC[C@H](C)[C@H](NC(=O)[C@@H]1CCCN1C(=O)CNC(=O)[C@H](C)NC(=O)[C@H](Cc1c[nH]cn1)NC(=O)[C@@H](N)C(C)C)C(=O)NCc1ccccc1` (H-VHAGPI-NHBn) the inhibition [2] was 59%.
`CC[C@H](C)[C@H](NC(=O)[C@@H]1CCCN1C(=O)CNC(=O)[C@H](C)NC(=O)[C@H](Cc1cnc[nH]1)NC(=O)CC(C)C)C(=O)NCc1ccccc1` (Isovaleryl-HAGPI-NHBn) showed an IC50 [1] of 6 µM.
`CC[C@H](C)[C@H](NC(=O)[C@@H]1CCCN1C(=O)CNC(=O)[C@H](C)NC(=O)[C@H](Cc1c[nH]cn1)NC(=O)CC(C)C)C(=O)NCc1ccccc1` (Isovaleryl-HAGPI-NHBn) showed an inhibition [2] of 99%.
`CC(C)CC(=O)N[C@@H](Cc1cnc[nH]1)C(=O)N[C@@H](C)C(=O)NCC(=O)N1CCC[C@H]1C(=O)NC1(C(=O)NCc2ccccc2)CCCC1` (Isovaleryl-HAGP[Ac5c]-NHBn) showed an IC50 [1] of 90 µM.
`CC(C)CC(=O)N[C@@H](Cc1c[nH]cn1)C(=O)N[C@@H](C)C(=O)NCC(=O)N1CCC[C@H]1C(=O)NC1(C(=O)NCc2ccccc2)CCCC1` (Isovaleryl-HAGP[Ac5c]-NHBn) showed an inhibition [2] of 57%.
With `CC[C@H](C)[C@H](NC(=O)[C@@H]1CCCN1C(=O)CNC(=O)C(C)(C)NC(=O)[C@H](Cc1cnc[nH]1)NC(=O)CC(C)C)C(=O)NCc1ccccc1` (Isovaleryl-H[Aib]GPI-NHBn) the IC50 [1] was > 10000 µM.
Compound `CC(C)CC(=O)N[C@@H](Cc1c[nH]cn1)C(=O)NC(C)(C)C(=O)NCC(=O)N1CCC[C@H]1C(=O)NC1(C(=O)NCc2ccccc2)CCCC1` (Isovaleryl-H[Aib]GP[Ac5c]-NHBn) has an inhibition [2] of 50% and an IC50 [1] of 500 µM.
For `C[C@H](NC(=O)CCC(=O)O)C(=O)N[C@@H](C)C(=O)N1CCC[C@H]1C(=O)N[C@@H](Cc1ccccc1)C(=O)Nc1ccc([N+](=O)[O-])cc1` (Suc-AAPF-pNA), the inhibition [3] was 38%.
Work on `CC[C@H](C)[C@H](NC(=O)[C@@H]1CCCN1C(=O)CNC(=O)[C@H](C)NC(=O)[C@H](Cc1c[nH]cn1)NC(=O)[C@@H](NC(=O)CCC(=O)O)C(C)C)C(=O)N[C@@H](C)C(N)=O` (Suc-VHAGPIA-NH2) yielded an inhibition [2] of 13% and an IC50 [1] of 1000 µM.
Work on Ac-VQAGPIA-NH2 yielded an IC50 [1] of 2500 µM.
